# Results as given in ChEMBL document CHEMBL1938288, “Discovery, synthesis, and pharmacological evaluation of spiropiperidine hydroxamic acid based derivatives as structurally novel histone deacetylase (HDAC) inhibitors” (J Med Chem, 2011).
# pIC50: −log10 of the molar value. Active and inactive are the calls of the source. The calls are words filed in the database; no cut-off is given here.
# Experiments:
# HCT-116 [1] = assay: Cell cycle arrest in human HCT116 cells assessed as decrease in G2/M phase cells at 0.3 uM after 24 hrs by flow cytometry; assay type: functional, cell-based
# Procedure, shortened: (§1)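 HCT-116 cells treated for 24 h at several concentrations. Harvested, fixed in 70% ethanol at -20 °C, RNase treated (1 mg/mL), stained with propidium iodide. DNA content measured by flow cytometry to give phase distribution, including the subG1 population.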
# Mus musculus [2] = assay: Increase of histone H4 cetylation in human HCT116 cells xenografted in CD1 mouse at 35 to 150 mg/kg, po administered for 5 days/week for 17 days by immunohistochemistry; assay type: functional, organism-based; settings: HCT-116
# Procedure, shortened: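 Xenograft tumours from the oral efficacy study were collected 2 h after the last dose. They were formalin-fixed, paraffin-embedded, unmasked in TEG buffer pH 9, treated 5 min with 3% H2O2, and incubated overnight at 4 °C with anti-acetyl-histone H4. Staining was developed by HRP detection with hematoxylin counterstain. Positive cells and signal intensity were compared with vehicle.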
# [3] = Oral bioavailability in CD1 mouse at 15 mg/kg; assay type: ADME, organism-based; settings: in vivo
# Procedure, shortened: (§2)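 Single dose to male CD-1 mice, either iv at 5 mg/kg or oral at 15 mg/kg. Plasma pharmacokinetic parameters were calculated from these dosings.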
# [4] = AUC (0 to infinity) in CD1 mouse at 5 mg/kg, iv; assay type: ADME, organism-based; parameters: time infinity, dose 5 mg/kg, route intravenous; settings: plasma; procedure, shortened: as §2
# [5] = Tmax in mouse; assay type: ADME, organism-based; settings: in vivo
# [6] = Cmax in CD1 mouse at 15 mg/kg, po; assay type: ADME, organism-based; parameters: dose 15 mg/kg, route oral; settings: in vivo; procedure, shortened: as §2
# HCT-116 [7] = assay: Antitumor activity against human HCT116 cells xenografted in po dosed CD1 nude mouse assessed as reduced tumor volume administered for 5 days/week for 17 days; assay type: functional, organism-based
# Procedure, shortened: (§3)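 Female CD-1 nude mice bearing subcutaneous flank HCT-116 tumours (5 × 10⁶ cells injected). Dosing began at about 100 mm³ tumour volume. Given orally at 35–150 mg/kg in water with 5% DMSO and 9.5% encapsin, 5 days/week for 17 days. Tumour volume tracked against vehicle controls. T/C = mean relative tumour volume treated / control.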
# Histone deacetylase 4 = Histone deacetylase 4 (Homo sapiens, UniProt P56524); assay: Inhibition of HDAC4 using carboxyfluorescein-labeled peptide as substrate after 17 hrs by fluorescence assay
# Sequence of Histone deacetylase 4 (P56524 whole entry): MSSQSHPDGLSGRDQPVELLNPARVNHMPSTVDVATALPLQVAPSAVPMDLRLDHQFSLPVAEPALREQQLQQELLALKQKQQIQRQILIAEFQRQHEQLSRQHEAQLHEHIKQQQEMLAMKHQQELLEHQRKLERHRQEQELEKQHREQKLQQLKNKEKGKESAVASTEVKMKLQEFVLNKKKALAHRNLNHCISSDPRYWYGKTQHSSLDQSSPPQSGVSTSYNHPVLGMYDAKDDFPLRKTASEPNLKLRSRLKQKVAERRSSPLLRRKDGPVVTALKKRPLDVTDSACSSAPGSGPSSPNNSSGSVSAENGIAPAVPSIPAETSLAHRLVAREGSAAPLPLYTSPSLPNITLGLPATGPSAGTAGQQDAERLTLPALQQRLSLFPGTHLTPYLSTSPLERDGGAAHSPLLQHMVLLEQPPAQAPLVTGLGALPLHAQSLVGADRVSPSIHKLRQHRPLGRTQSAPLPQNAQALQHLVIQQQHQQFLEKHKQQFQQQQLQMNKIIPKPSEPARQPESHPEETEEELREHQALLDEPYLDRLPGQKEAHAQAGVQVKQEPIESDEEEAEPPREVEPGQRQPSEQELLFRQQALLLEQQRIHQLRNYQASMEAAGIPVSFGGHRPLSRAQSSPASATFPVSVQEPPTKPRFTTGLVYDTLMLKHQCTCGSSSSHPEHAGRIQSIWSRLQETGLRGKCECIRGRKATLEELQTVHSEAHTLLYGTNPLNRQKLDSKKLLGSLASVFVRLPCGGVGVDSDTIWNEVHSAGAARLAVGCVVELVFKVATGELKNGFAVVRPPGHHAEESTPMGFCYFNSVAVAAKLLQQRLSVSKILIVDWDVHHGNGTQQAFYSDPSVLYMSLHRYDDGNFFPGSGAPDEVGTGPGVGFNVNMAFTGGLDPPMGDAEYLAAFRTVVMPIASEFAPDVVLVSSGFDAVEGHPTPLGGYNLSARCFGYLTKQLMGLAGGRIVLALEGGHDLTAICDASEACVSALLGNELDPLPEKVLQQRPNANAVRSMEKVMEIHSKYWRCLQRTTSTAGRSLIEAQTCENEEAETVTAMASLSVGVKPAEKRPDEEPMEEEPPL
# Procedure, shortened: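 Stopped with HEPES/0.08% SDS. Substrate and product separated electrophoretically, read by green fluorescence. Duplicates. IC50 from 12-point concentration-response curves by nonlinear regression. Run by contract lab.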
# [8] = Cmax in CD1 mouse at 5 mg/kg, iv; assay type: ADME, organism-based; parameters: dose 5 mg/kg, route intravenous; settings: in vivo; procedure, shortened: as §2
# HCT-116 [9] = assay: Antiproliferative activity against human HCT116 cells after 72 hrs by CellTiter-Glo luminescent cell viability assay; assay type: functional, cell-based; settings: HCT-116, 72 h
# Procedure, shortened: (§4)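 Cells in exponential growth exposed to a range of inhibitor concentrations for 72 h. CellTiter-Glo reagent added, mixed 2 min to lyse cells, luminescence read 10 min later. IC50 derived from the concentration–response. Replicates n ≥ 2, mean shown.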
# K562 = assay: Antiproliferative activity against human K562 cells after 72 hrs by CellTiter-Glo luminescent cell viability assay; assay type: functional, cell-based; settings: K562, 72 h; procedure, shortened: as §4
# Histone deacetylase = assay: Inhibition of human HDAC in HeLa cell nuclear extracts using KI-104 Fluor de Lys as substrate by fluorescence assay; assay type: protein assay
# Procedure, shortened: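 HDAC activity from partially purified HeLa nuclear extracts, using a fluorogenic acetylated histone peptide (Fluor de Lys) as substrate. Replicates n ≥ 2, mean values reported.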
# [10] = Tmax in CD1 mouse at 5 mg/kg, iv and 15 mg/kg, po; assay type: ADME, organism-based; settings: in vivo; procedure, shortened: as §2
# Histone deacetylase 1 = Histone deacetylase 1 (Homo sapiens, UniProt Q13547); assay: Inhibition of HDAC1 using carboxyfluorescein-labeled peptide as substrate after 17 hrs by fluorescence assay
# Sequence of Histone deacetylase 1 (Q13547 whole entry, canonical isoform): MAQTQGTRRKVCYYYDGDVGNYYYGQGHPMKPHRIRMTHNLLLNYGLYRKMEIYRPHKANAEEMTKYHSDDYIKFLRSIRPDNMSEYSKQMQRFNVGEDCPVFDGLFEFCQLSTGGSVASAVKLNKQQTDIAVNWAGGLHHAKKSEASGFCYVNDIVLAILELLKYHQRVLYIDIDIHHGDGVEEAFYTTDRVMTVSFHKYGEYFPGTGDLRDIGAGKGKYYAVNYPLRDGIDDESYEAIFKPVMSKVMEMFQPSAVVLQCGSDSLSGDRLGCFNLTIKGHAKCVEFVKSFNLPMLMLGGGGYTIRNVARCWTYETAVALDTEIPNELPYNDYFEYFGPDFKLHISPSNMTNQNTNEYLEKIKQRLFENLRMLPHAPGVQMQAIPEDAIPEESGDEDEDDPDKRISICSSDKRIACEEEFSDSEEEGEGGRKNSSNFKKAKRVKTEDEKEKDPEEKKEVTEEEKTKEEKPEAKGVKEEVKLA
# Procedure, shortened: (§5)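 Purified HDAC isoforms incubated with compound and 1 μM carboxyfluorescein-labelled peptide for 17 h at 25 °C. Reaction stopped with HEPES/0.08% SDS. Substrate and product separated electrophoretically and read by fluorescence. Run in duplicate. IC50 from 12-point curves by nonlinear regression.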
# A549 = assay: Antiproliferative activity against human A549 cells after 72 hrs by CellTiter-Glo luminescent cell viability assay; assay type: functional, cell-based; settings: A549, 72 h; procedure, shortened: as §4
# [11] = target: T1, Histone deacetylase (Homo sapiens) (UniProt Q13547+O15379+Q9UBN7+Q92769+Q9UQL6+Q8WUI4+Q9BY41+Q96DB2+P56524+Q9UKV0+Q969S8); settings: HCT-116, 100 uM
# HCT-116 [12] = assay: Cell cycle arrest in human HCT116 cells assessed as decrease in S phase cells at 0.3 uM after 24 hrs by flow cytometry; assay type: functional, cell-based; procedure, shortened: as §1
# HCT-116 [13] = assay: Cell cycle arrest in human HCT116 cells assessed as accumulation at subG1 phase after 24 hrs by flow cytometry; assay type: functional, cell-based; procedure, shortened: as §1
# Mus musculus [14] = assay: Toxicity in human HCT116 cells xenografted CD1 nude mouse assessed as signs of toxicity at 35 to 150 mg/kg, po administered for 5 days/week for 17 days; assay type: organism-based, HCT-116; parameters: dose 35-150 mg/kg, route oral; settings: in vivo
# [15] = Plasma clearance in CD1 mouse at 5 mg/kg, iv and 15 mg/kg, po; assay type: ADME, organism-based; procedure, shortened: as §2
# Mus musculus [16] = assay: Toxicity in human HCT116 cells xenografted CD1 nude mouse assessed as change in body weight at 35 to 150 mg/kg, po administered for 5 days/week for 17 days; assay type: organism-based, HCT-116; parameters: dose 35-150 mg/kg, route oral; settings: in vivo
# Mus musculus [17] = species on record: Mus musculus; assay: Hepatic blood flow in mouse; assay type: ADME, organism-based, Liver
# HCT-116 [18] = assay: Antitumor activity against human HCT116 cells xenografted in CD1 nude mouse assessed as reduced tumor volume 150 mg/kg, po administered for 5 days/week for 17 days; assay type: functional; procedure, shortened: as §3
# [19] = Volume of distribution at steady state in CD1 mouse at 5 mg/kg, iv and 15 mg/kg, po; assay type: ADME, organism-based; settings: in vivo, read-out: Vdss; procedure, shortened: as §2
# Histone deacetylase 3 = Histone deacetylase 3 (Homo sapiens, UniProt O15379); assay: Inhibition of HDAC3 using carboxyfluorescein-labeled peptide as substrate after 17 hrs by fluorescence assay; procedure, shortened: as §5
# Sequence of Histone deacetylase 3 (O15379 whole entry): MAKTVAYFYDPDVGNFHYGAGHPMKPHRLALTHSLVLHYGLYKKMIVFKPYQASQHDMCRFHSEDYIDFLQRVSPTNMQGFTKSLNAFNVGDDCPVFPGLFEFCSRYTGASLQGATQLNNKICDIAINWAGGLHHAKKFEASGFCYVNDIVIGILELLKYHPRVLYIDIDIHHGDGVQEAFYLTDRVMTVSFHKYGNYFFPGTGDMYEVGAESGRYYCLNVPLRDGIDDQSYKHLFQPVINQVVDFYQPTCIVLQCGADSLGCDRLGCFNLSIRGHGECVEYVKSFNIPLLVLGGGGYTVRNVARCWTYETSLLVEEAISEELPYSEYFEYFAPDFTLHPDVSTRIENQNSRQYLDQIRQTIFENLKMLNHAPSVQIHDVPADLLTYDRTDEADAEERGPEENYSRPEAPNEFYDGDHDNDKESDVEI
# [20] = target: T1, Histone deacetylase (Homo sapiens); settings: HCT-116, 0.001 to 10 uM
# [21] = Elimination half life in CD1 mouse at 5 mg/kg, iv and 15 mg/kg, po; assay type: ADME, organism-based; settings: in vivo, read-out: beta t1/2 (converted); procedure, shortened: as §2
# [22] = AUC (0 to infinity) in CD1 mouse at 15 mg/kg, po; assay type: ADME, organism-based; parameters: time infinity, dose 15 mg/kg, route oral; settings: plasma; procedure, shortened: as §2
structure (smiles),measurement,setting,value
O=C(/C=C/c1ccc2c(c1)C(=O)CC1(CCN(Cc3ccccc3)CC1)O2)NO,Activity,HCT-116 [1],Active
same,Activity,Mus musculus [2],Active
same,bioavailability,[3],31.5%
same,AUC(0-inf),[4],847 ng·h/mL
same,Tmax,[5],15 min
same,Cmax,[6],823 nM
same,Activity,HCT-116 [7],Dose-dependent effect
same,pIC50,Histone deacetylase 4,6.90
same,Cmax,[8],12.5 µM
same,pIC50,HCT-116 [9],6.32
same,pIC50,K562,6.40
same,IC50,Histone deacetylase,0.121 µM
same,Tmax,[10],15 min
same,pIC50,Histone deacetylase 1,7.03
same,pIC50,A549,6.11
same,inhibition,[11],Active
same,Activity,HCT-116 [12],Active
same,Activity,HCT-116 [13],Dose-dependent effect
same,Activity,Mus musculus [14],Non-toxic
same,clearance,[15],98 mL/min/kg
same,Activity,Mus musculus [16],Non-toxic
same,QH,Mus musculus [17],5.4 L/h/kg
same,T/C,HCT-116 [18],0.3
same,Vd,[19],8.9 L/kg
same,pIC50,Histone deacetylase 3,8.03
same,inhibition,[20],tde
same,half-life,[21],504 min
same,AUC(0-inf),[22],800 ng·h/mL
